Drawing on ChEMBL document CHEMBL1153849, “Synthesis and biological evaluation of benzenesulfonamide-substituted 4-(6-alkylpyridin-2-yl)-5-(quinoxalin-6-yl)imidazoles as transforming growth factor-beta type 1 receptor kinase inhibitors” (Eur J Med Chem, 2009), this text covers Activity for 13 compounds.

Experiment [1] deals with Mitogen-activated protein kinase 14 (Homo sapiens) (UniProt Q16539). The experiment in a line: Inhibition of p38alpha MAP kinase at 10 uM. Further details: scale not given: the % may be the effect or the level left. In a few lines: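 Radiometric coupled assay. [γ-³²P]ATP and MAPKAP kinase-2 substrate then added, 10 min at 30 °C. Mixture spotted onto P81 phosphocellulose paper, washed with 0.75% phosphoric acid, bound radioactivity counted by liquid scintillation.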
Sequence of Mitogen-activated protein kinase 14 (Homo sapiens) (Q16539 whole entry): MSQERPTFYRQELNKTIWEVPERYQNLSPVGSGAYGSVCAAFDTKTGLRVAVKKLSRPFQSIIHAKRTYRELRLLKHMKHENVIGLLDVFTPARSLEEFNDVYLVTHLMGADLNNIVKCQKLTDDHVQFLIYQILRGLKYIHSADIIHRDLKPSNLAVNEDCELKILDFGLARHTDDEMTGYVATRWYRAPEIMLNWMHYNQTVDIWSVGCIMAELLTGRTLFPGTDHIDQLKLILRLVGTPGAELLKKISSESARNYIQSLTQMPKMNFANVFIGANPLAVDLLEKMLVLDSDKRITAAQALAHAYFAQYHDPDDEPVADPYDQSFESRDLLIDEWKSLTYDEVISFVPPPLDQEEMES

Experiment [2] concerns the target T1, TGF-beta receptor type-1 (Homo sapiens) (UniProt P36897).
T1 sequence (whole entry): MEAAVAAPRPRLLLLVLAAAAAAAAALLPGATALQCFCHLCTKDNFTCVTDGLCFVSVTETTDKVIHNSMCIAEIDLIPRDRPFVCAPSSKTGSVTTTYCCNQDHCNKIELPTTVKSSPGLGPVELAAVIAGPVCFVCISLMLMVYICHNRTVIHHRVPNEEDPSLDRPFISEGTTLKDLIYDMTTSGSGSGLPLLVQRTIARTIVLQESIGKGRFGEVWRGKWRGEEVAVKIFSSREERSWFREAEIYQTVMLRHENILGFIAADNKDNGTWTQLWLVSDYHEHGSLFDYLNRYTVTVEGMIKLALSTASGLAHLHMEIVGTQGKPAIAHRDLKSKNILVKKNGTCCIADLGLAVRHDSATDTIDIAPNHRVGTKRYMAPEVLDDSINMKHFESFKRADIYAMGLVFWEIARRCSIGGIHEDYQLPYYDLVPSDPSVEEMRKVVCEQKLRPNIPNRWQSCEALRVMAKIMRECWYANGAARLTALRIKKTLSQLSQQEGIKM
The experiment in a line: Inhibition of human ALK5 activity in human HaCaT cells assessed as p3TP-luciferase reporter activity. The format is cell-based. In a few lines: (§1)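 HaCaT cells seeded at 5 × 10⁴ per well; next day (about 90% confluent) transiently co-transfected with p3TP-Luc or ARE-Luc reporter plus β-galactosidase by lipofection. Inhibitors added 24 h post-transfection, 2 h before stimulation with 5 ng/mL TGF-β for 18–24 h. Luminescence of lysates read. Mean ± SD of three independent experiments run in triplicate, relative to DMSO vehicle control.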
In general terms: A reporter such as luciferase makes a cellular process visible.

Experiment [3] has as its target T1, TGF-beta receptor type-1 (Homo sapiens). Put plainly: Inhibition of human ALK5 activity in human HaCaT cells assessed as ARE-luciferase reporter activity. In kind it is cell-based. The note with it: in the assay text read “p3TP-luciferase” for “ARE-luciferase”. In a few lines: as §1

On to `CCCc1cccc(-c2[nH]c(CCc3ccc(S(N)(=O)=O)cc3)nc2-c2ccc3nccnc3c2)n1`, for which the Activity in experiment [1] was determined as 103%.
Same read-out and setting: as for `NS(=O)(=O)c1ccc(CCc2nc(-c3ccc4nccnc4c3)c(-c3ccccn3)[nH]2)cc1`, the figure is 97%.
As to `CCc1cccc(-c2[nH]c(Cc3ccc(S(N)(=O)=O)cc3)nc2-c2ccc3nccnc3c2)n1`, the Activity in experiment [1] is 92%; in experiment [2], “Dose-dependent effect”; in experiment [3], “Dose-dependent effect”.
On to `CCCCc1cccc(-c2[nH]c(CCc3ccc(S(N)(=O)=O)cc3)nc2-c2ccc3nccnc3c2)n1`, for which the Activity in experiment [1] came out at 97%.
In the case of `CC(C)c1cccc(-c2[nH]c(Cc3ccc(S(N)(=O)=O)cc3)nc2-c2ccc3nccnc3c2)n1`, the Activity in experiment [1] amounted to 98%.
On to `CCCCc1cccc(-c2[nH]c(Cc3ccc(S(N)(=O)=O)cc3)nc2-c2ccc3nccnc3c2)n1`, for which the Activity in experiment [1] is 104%.
The same measure, in the same setting: the same measure for `NS(=O)(=O)c1ccc(Cc2nc(-c3ccc4nccnc4c3)c(-c3ccccn3)[nH]2)cc1`: 95%.
For `CCc1cccc(-c2[nH]c(CCc3ccc(S(N)(=O)=O)cc3)nc2-c2ccc3nccnc3c2)n1`, in experiment [1], the Activity came to 96%.
The same measure, in the same setting: as for `CCCc1cccc(-c2[nH]c(Cc3ccc(S(N)(=O)=O)cc3)nc2-c2ccc3nccnc3c2)n1`, the figure is 105%.
On the same count and under the same terms, as for `CC(C)c1cccc(-c2[nH]c(CCc3ccc(S(N)(=O)=O)cc3)nc2-c2ccc3nccnc3c2)n1`, the figure is 105%.
Regarding `Cc1cccc(-c2[nH]c(Cc3ccc(S(N)(=O)=O)cc3)nc2-c2ccc3nccnc3c2)n1`, the Activity is 89% in experiment [1], “Dose-dependent effect” in experiment [2] and “Dose-dependent effect” in experiment [3].
In experiment [1], `Cc1cccc(-c2[nH]c(CCc3ccc(S(N)(=O)=O)cc3)nc2-c2ccc3nccnc3c2)n1` yielded an Activity of 91%.
`NC(=O)c1ccc(-c2nc(-c3ccccn3)c(-c3ccc4c(c3)OCO4)[nH]2)cc1` returned an Activity in experiment [1] of 49%.
